Assay results as given in ChEMBL document CHEMBL1129566 (J Med Chem, 1996).
In brackets after ≈: the same amount, converted by molar mass.

Legend:
[1] = tested on: Streptococcus pneumoniae; test: In vitro minimum inhibitory concentration required to produce antibacterial activity against Streptococcus pneumoniae 1/37(pen r); format: functional
How it was run: (§1)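 Two-fold agar dilution on Mueller-Hinton agar. Overnight broth cultures diluted in fresh broth to […]; 10⁴ CFU/spot applied by inoculating apparatus onto plates with graded drug concentrations. Incubated 18 h at 37 °C; MIC taken as the lowest concentration giving complete growth inhibition.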

[2] = tested on: Streptococcus pneumoniae; test: Minimum inhibitory concentration for antibacterial activity against Streptococcus pneumoniae Q19 (pen s); format: functional; how it was run: as §1
[3] = tested on: Escherichia coli; test: In vitro minimum inhibitory concentration required to produce antibacterial activity against Escherichia coli 25922; format: functional; how it was run: as §1
[4] = tested on: Citrobacter freundii; test: In vitro minimum inhibitory concentration required to produce antibacterial activity against Citrobacter freundii 902; format: functional; how it was run: as §1
[5] = tested on: Staphylococcus aureus; test: In vitro minimum inhibitory concentration required to produce antibacterial activity against Staphylococcus aureus 887MSSA; format: functional; how it was run: as §1
[6] = tested on: Pseudomonas aeruginosa; test: (§2) In vitro minimum inhibitory concentration required to produce antibacterial activity against Pseudomonas aeruginosa ATCC 27853; format: functional
How it was run: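 Two-fold agar dilution on Mueller-Hinton agar. Overnight broth cultures diluted in fresh broth, inoculum 10⁴ CFU/spot applied by inoculating apparatus to plates with graded drug concentrations. Plates incubated 18 h at 37 °C. MIC taken as lowest concentration completely inhibiting growth.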

[7] = tested on: Staphylococcus aureus; test: In vitro minimum inhibitory concentration required to produce antibacterial activity against Staphylococcus aureus 743 MRSA; format: functional; how it was run: as §1
[8] = tested on: Enterobacter cloacae; test: In vitro minimum inhibitory concentration required to produce antibacterial activity against Enterobacter cloacae 908SSI; format: functional; how it was run: as §1
[9] = tested on: Enterococcus faecalis; test: In vitro minimum inhibitory concentration required to produce antibacterial activity against Enterococcus faecalis ATCC 29212; format: functional; how it was run: as §1
[10] = target: Beta-lactamase (Proteus vulgaris) (UniProt P52664); test: Rate of hydrolysis in 0.1 M sodium phosphate buffer at pH=7.0 by Beta lactamase (Proteus vulgaris 1028)
Beta-lactamase (Proteus vulgaris), sequence (P52664 whole entry, looked up): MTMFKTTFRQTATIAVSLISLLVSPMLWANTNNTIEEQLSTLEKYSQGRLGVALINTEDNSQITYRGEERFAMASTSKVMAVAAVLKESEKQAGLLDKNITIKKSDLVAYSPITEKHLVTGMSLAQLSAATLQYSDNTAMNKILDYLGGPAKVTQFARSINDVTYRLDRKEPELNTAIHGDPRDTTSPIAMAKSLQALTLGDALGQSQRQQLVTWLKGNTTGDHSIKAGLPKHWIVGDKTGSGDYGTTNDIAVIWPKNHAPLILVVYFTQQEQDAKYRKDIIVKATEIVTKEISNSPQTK

[11] = tested on: Enterococcus durans; test: Inhibitory concentration against purified beta-Lactam resistant PBP5 from Enterococcus durans; format: functional
How it was run: (§3)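 PBPs purified to homogeneity. IC50 measured by competition with fluorescent dansyl-penicillin or a coumarin analogue probe. Protein-bound fluorescence determined after TCA precipitation, filtration on glass fibre filters and drying, read on a fluorimeter.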

[12] = tested on: Streptococcus pneumoniae; test: Inhibitory concentration against purified cephalosporin-resistant PBP2x.604 from Streptococcus pneumoniae; format: functional; how it was run: as §3
[13] = tested on: Escherichia coli; test: Inhibitory concentration against purified penicillin-binding protein(PBP) 1bgamma of Escherichia coli; format: functional
How it was run: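 PBP purified to homogeneity. IC50 from competition with dansyl-penicillin or a coumarin analogue; protein-bound fluorescence recovered by TCA precipitation and glass-fibre filtration, then read by fluorimetry after drying.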

[14] = target: Beta-lactamase (Bacillus licheniformis) (UniProt P00808); test: Rate of hydrolysis in 0.1 M sodium phosphate buffer at pH=7.0 by Beta lactamase (Bacillus licheniformis 749/C)
Beta-lactamase (Bacillus licheniformis), sequence (P00808 whole entry): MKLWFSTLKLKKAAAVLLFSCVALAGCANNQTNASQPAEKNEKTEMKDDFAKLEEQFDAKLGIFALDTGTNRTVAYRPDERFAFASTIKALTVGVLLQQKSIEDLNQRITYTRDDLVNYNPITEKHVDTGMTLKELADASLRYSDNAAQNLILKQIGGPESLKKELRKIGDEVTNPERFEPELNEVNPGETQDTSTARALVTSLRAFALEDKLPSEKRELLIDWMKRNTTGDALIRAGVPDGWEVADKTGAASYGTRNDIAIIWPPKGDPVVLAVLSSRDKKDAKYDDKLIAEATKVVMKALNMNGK
How it was run: (§4)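 β-Lactamases purified to homogeneity; hydrolysis rate of the cephalosporin substrate measured in 0.1 M sodium phosphate buffer, pH 7.0, by standard methods.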

[15] = target: T1, Beta-lactamase SHV-1 (Escherichia coli) (UniProt P0AD63); test: Rate of hydrolysis in 0.1 M sodium phosphate buffer at pH=7.0 by Beta lactamase (SHV-4); how it was run: as §4
T1 sequence (whole entry): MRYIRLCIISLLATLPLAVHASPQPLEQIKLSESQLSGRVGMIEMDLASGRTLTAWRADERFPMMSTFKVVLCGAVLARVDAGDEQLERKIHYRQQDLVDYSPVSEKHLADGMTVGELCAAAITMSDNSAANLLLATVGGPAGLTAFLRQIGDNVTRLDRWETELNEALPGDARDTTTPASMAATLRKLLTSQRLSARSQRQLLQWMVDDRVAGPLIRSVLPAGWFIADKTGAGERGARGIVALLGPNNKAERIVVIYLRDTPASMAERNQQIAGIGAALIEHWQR

[16] = target: Beta-lactamase TEM (Escherichia coli) (UniProt P62593); test: Rate of hydrolysis in 0.1 M sodium phosphate buffer at pH=7.0 by Beta lactamase (TEM-3); how it was run: as §4
Beta-lactamase TEM (Escherichia coli), sequence (P62593 whole entry): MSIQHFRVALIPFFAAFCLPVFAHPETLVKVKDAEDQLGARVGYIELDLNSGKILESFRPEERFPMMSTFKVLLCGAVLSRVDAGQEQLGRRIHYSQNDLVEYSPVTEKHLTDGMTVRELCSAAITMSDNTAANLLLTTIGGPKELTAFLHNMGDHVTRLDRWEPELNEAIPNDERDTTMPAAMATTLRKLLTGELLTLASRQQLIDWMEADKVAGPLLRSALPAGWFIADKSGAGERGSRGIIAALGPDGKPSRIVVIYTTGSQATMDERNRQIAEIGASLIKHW

[17] = target: T1, Beta-lactamase SHV-1 (Escherichia coli); test: Rate of hydrolysis in 0.1 M sodium phosphate buffer at pH=7.0 by Beta lactamase (SHV-2); how it was run: as §4
[18] = tested on: Staphylococcus epidermidis; test: Inhibitory concentration against purified beta-Lactam-resistant PBP2 from Staphylococcus epidermidis; format: functional; how it was run: as §3
[19] = target: Beta-lactamase TEM (Escherichia coli) (UniProt P62593); test: Rate of hydrolysis in 0.1 M sodium phosphate buffer at pH=7.0 by Beta lactamase (TEM-4); how it was run: as §4
[20] = tested on: Streptococcus pneumoniae; test: Inhibitory concentration against purified cephalosporin-resistant PBP2x.505 from Streptococcus pneumoniae; format: functional; how it was run: as §3
[21] = tested on: Pseudomonas aeruginosa; test: as §2; format: functional; how it was run: as §1; remark: listed apart in the source
[22] = tested on: Streptococcus pneumoniae; test: Inhibitory concentration against purified PBP2x from Streptococcus pneumoniae; format: functional; how it was run: as §3

SMILES	MIC [1] [mg/L]	MIC [2] [mg/L]	MIC [3] [mg/L]	MIC [4] [mg/L]	MIC [5] [mg/L]	MIC [7] [mg/L]	MIC [8] [mg/L]	MIC [9] [mg/L]	MIC [21] [mg/L]	also measured
CC(C)(O/N=C(\C(=O)N[C@@H]1C(=O)N2C(C(=O)[O-])=C(C[n+]3ccccc3)CS[C@H]12)c1csc(N)n1)C(=O)O [CEFTAZIDIME]	16 (≈ 29.3 µM)	0.25 (≈ 0.457 µM)	0.25 (≈ 0.457 µM)	0.5 (≈ 0.915 µM)	8 (≈ 14.6 µM)	> 32	1 (≈ 1.83 µM)	> 32		MIC [6]: 1 mg/L (≈ 1.83 µM)
Nc1nc(/C(=N/O)C(=O)N[C@@H]2C(=O)N3C(C(=O)O)=C(/C=C4\CCN(CC(F)(F)F)C4=O)CS[C@H]23)cs1 [RO 25-6833]	1 (≈ 1.83 µM)	0.06 (≈ 0.11 µM)	≤ 0.06	0.25 (≈ 0.457 µM)	1 (≈ 1.83 µM)	8 (≈ 14.6 µM)	0.5 (≈ 0.915 µM)	1 (≈ 1.83 µM)	16 (≈ 29.3 µM)	Activity (M min-1 (M of enzyme)-1) [10]: 461; IC50 [11]: 8 µM; IC50 [12]: 0.87 µM; IC50 [13]: 30 µM; Activity (M min-1 (M of enzyme)-1) [14]: 906; Activity (M min-1 (M of enzyme)-1) [15]: 1390; Activity (M min-1 (M of enzyme)-1) [16]: 14; Activity (M min-1 (M of enzyme)-1) [17]: 1580; IC50 [18]: 25 µM; Activity (M min-1 (M of enzyme)-1) [19]: 305; IC50 [20]: 0.36 µM; IC50 [22]: 0.3 µM
COc1cccc(CN2CC/C(=C\C3=C(C(=O)O)N4C(=O)[C@@H](NC(=O)/C(=N\O)c5csc(N)n5)[C@H]4SC3)C2=O)c1	1 (≈ 1.71 µM)	≤ 0.06	2 (≈ 3.42 µM)	2 (≈ 3.42 µM)	1 (≈ 1.71 µM)	8 (≈ 13.7 µM)	4 (≈ 6.84 µM)	1 (≈ 1.71 µM)	> 32	
C[C@@H](O)[C@H]1C(=O)N2C(C(=O)O)=C(SCCNC=N)C[C@H]12 [IMIPENEM ANHYDROUS]										IC50 [11]: > 1000 µM; IC50 [12]: 5.3 µM; IC50 [13]: 0.01 µM; IC50 [18]: > 1000 µM; IC50 [20]: 0.5 µM; IC50 [22]: 0.5 µM
C=CC1=C(C(=O)O)N2C(=O)[C@@H](NC(=O)/C(=N\O)c3csc(N)n3)[C@H]2SC1	4 (≈ 10.1 µM)	0.25 (≈ 0.632 µM)	0.25 (≈ 0.632 µM)	8 (≈ 20.2 µM)	0.5 (≈ 1.26 µM)	16 (≈ 40.5 µM)	16 (≈ 40.5 µM)	16 (≈ 40.5 µM)	> 32	
CO/N=C(\C(=O)N[C@@H]1C(=O)N2C(C(=O)O)=C(/C=C3\CCN(CC(F)(F)F)C3=O)CS[C@H]12)c1csc(N)n1	0.5 (≈ 0.892 µM)	≤ 0.03	0.25 (≈ 0.446 µM)	0.25 (≈ 0.446 µM)	8 (≈ 14.3 µM)	8 (≈ 14.3 µM)	1 (≈ 1.78 µM)	> 32	8 (≈ 14.3 µM)	
Nc1nc(/C(=N/OC2CCCC2)C(=O)N[C@@H]2C(=O)N3C(C(=O)O)=C(/C=C4\CCN(CC(F)(F)F)C4=O)CS[C@H]23)cs1	1 (≈ 1.63 µM)	≤ 0.06	2 (≈ 3.25 µM)	4 (≈ 6.51 µM)	4 (≈ 6.51 µM)	8 (≈ 13 µM)	4 (≈ 6.51 µM)	8 (≈ 13 µM)	8 (≈ 13 µM)	
C=CCN1CC/C(=C\C2=C(C(=O)O)N3C(=O)[C@@H](NC(=O)/C(=N\O)c4csc(N)n4)[C@H]3SC2)C1=O	1 (≈ 1.98 µM)	≤ 0.06	≤ 0.06	≤ 0.06	1 (≈ 1.98 µM)	16 (≈ 31.7 µM)	0.25 (≈ 0.495 µM)	1 (≈ 1.98 µM)	16 (≈ 31.7 µM)	
Nc1nc(/C(=N/O)C(=O)N[C@@H]2C(=O)N3C(C(=O)O)=C(/C=C4\CCN(O)C4=O)CS[C@H]23)cs1	4 (≈ 8.32 µM)	0.06 (≈ 0.125 µM)	≤ 0.06	0.5 (≈ 1.04 µM)	1 (≈ 2.08 µM)	16 (≈ 33.3 µM)	16 (≈ 33.3 µM)	4 (≈ 8.32 µM)	8 (≈ 16.6 µM)	
Nc1nc(/C(=N/O)C(=O)N[C@@H]2C(=O)N3C(C(=O)O)=C(/C=C4\CCN(c5ccc(O)cc5)C4=O)CS[C@H]23)cs1	1 (≈ 1.8 µM)	0.12 (≈ 0.216 µM)	≤ 0.06	≤ 0.06	0.5 (≈ 0.898 µM)	4 (≈ 7.19 µM)	0.25 (≈ 0.449 µM)	0.5 (≈ 0.898 µM)	4 (≈ 7.19 µM)	
Nc1nc(/C(=N/O)C(=O)N[C@@H]2C(=O)N3C(C(=O)O)=C(/C=C4/CN(c5ccccc5)C4=O)CS[C@H]23)cs1	2 (≈ 3.8 µM)	0.12 (≈ 0.228 µM)	2 (≈ 3.8 µM)	4 (≈ 7.6 µM)	0.12 (≈ 0.228 µM)	2 (≈ 3.8 µM)	4 (≈ 7.6 µM)	0.5 (≈ 0.95 µM)	16 (≈ 30.4 µM)	
Nc1nc(/C(=N/O)C(=O)N[C@@H]2C(=O)N3C(C(=O)O)=C(/C=C4\CCCN(c5ccccc5)C4=O)CS[C@H]23)cs1	4 (≈ 7.21 µM)	0.12 (≈ 0.216 µM)	1 (≈ 1.8 µM)	1 (≈ 1.8 µM)	2 (≈ 3.61 µM)	32 (≈ 57.7 µM)	4 (≈ 7.21 µM)	8 (≈ 14.4 µM)	> 32	
C=CCO/N=C(\C(=O)N[C@@H]1C(=O)N2C(C(=O)O)=C(/C=C3\CCN(CC(F)(F)F)C3=O)CS[C@H]12)c1csc(N)n1	0.5 (≈ 0.852 µM)	≤ 0.06	1 (≈ 1.7 µM)	2 (≈ 3.41 µM)	4 (≈ 6.82 µM)	4 (≈ 6.82 µM)	4 (≈ 6.82 µM)	32 (≈ 54.6 µM)	8 (≈ 13.6 µM)	
Nc1nc(/C(=N/O)C(=O)N[C@@H]2C(=O)N3C(C(=O)O)=C(/C=C4\CCN(c5ccccc5)C4=O)CS[C@H]23)cs1	2 (≈ 3.7 µM)	0.06 (≈ 0.111 µM)	0.25 (≈ 0.462 µM)	0.25 (≈ 0.462 µM)	0.5 (≈ 0.925 µM)	8 (≈ 14.8 µM)	0.5 (≈ 0.925 µM)	0.25 (≈ 0.462 µM)	16 (≈ 29.6 µM)	
